Source: ChEMBL document CHEMBL1122519, “Bispyridinamines: a new class of topical antimicrobial agents as inhibitors of dental plaque” (1984)

Experiments:
Escherichia coli [1] = assay: Minimum inhibitory concentration against Escherichia coli (Vogel); format: functional
Summary of the method: (§1)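 Serial twofold tube dilution in tryptose phosphate broth. Each compound was prepared as a 1000 μg/mL aqueous stock and diluted in double-strength broth, then 2×10^5 cells were added. Tubes were incubated aerobically at 37 °C for 24 h. The MIC was taken as the lowest concentration with no visible growth.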

Klebsiella pneumoniae = assay: Minimum inhibitory concentration against Klebsiella pneumonia 39645; format: functional; summary of the method: as §1
Proteus mirabilis = assay: Minimum antimicrobial inhibitory concentration against Proteus mirabilis MGH-1; format: functional; summary of the method: as §1
Pseudomonas aeruginosa = assay: Minimum antimicrobial inhibitory concentration against Pseudomonas aeruginosa MGH-2; format: functional; summary of the method: as §1
Staphylococcus aureus = assay: Minimum antimicrobial inhibitory concentration against Staphylococcus aureus; format: functional; summary of the method: as §1
Streptococcus mutans = assay: Minimum plaque inhibitory concentration using a standard test organism, Streptococcus mutans OMZ-61; format: functional, organism-based
Summary of the method: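 Ceramic hydroxylapatite plates were soaked twice for 1 min each in compound at […] (aqueous), air-dried and rinsed, then hung in sucrose beef-extract medium (pH 7.0) inoculated with late-log S. mutans OMZ-61. Incubation was anaerobic at 37 °C for 24 h, and treatment plus reinoculation were repeated for a second 24 h. Plaque was stained with 1% FD&C Red No. 3 and scored visually. The value is the lowest concentration giving no plaque while medium growth matched control.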

Escherichia coli [2] = assay: Antimicrobial minimum inhibitory concentration against Escherichia coli AB1932-1; format: functional; summary of the method: as §1
Escherichia coli [3] = assay: Antimicrobial minimum inhibitory concentration against Escherichia coli 100/B22; format: functional; summary of the method: as §1

| SMILES | MIC (Escherichia coli [1]) [µg/mL] | MIC (Klebsiella pneumoniae) [µg/mL] | MIC (Proteus mirabilis) [µg/mL] | MIC (Pseudomonas aeruginosa) [µg/mL] | MIC (Staphylococcus aureus) [µg/mL] | Concentration (Streptococcus mutans) [%] | MIC (Escherichia coli [2]) [µg/mL] | MIC (Escherichia coli [3]) [µg/mL] |
| --- | --- | --- | --- | --- | --- | --- | --- | --- |
| Br.Br.N=c1ccn(CCCCCCCCCCCCn2ccc(=N)cc2)cc1 | > 62.5 | > 62.5 | > 125 | > 62.5 | 2 | > 1 | – | – |
| CS(=O)(=O)O.CS(=O)(=O)O.Clc1ccc(N=c2ccn(CCCCn3ccc(=Nc4ccc(Cl)cc4)cc3)cc2)cc1 | 15.6 | > 250 | > 250 | > 125 | 7.8 | > 1 | 7.8 | 15.6 |
| Br.Br.CCCCCCN=c1ccn(CCCCCCCCCn2ccc(=NCCCCCC)cc2)cc1 | 2 | 3.9 | 125 | 125 | 0.4 | > 1 | 2 | 2 |
| Br.Br.c1cn(CCCCCCCn2ccc(=NC3CCCCC3)cc2)ccc1=NC1CCCCC1 | > 125 | > 125 | > 125 | 125 | 7.8 | > 1 | 125 | > 125 |
| Br.Br.CCCCCCN=c1ccn(CCCCn2ccc(=NCCCCCC)cc2)cc1 | 125 | > 125 | > 125 | > 250 | 7.8 | – | 62.5 | 125 |
| Br.Br.CCCCCCCCCCN=c1ccn(CCCCCCCCCn2ccc(=NCCCCCCCCCC)cc2)cc1 | 2 | 15.6 | 7.8 | 7.8 | 1 | 0.01 | 7.8 | 3.9 |
| Br.Br.CCCCCCN=c1ccn(CCCCCn2ccc(=NCCCCCC)cc2)cc1 | 125 | > 125 | > 250 | > 125 | 2 | – | 31.3 | 62.5 |
| Br.Br.CCCCCCCCCCCCN=c1ccn(CCCCCCCCn2ccc(=NCCCCCCCCCCCC)cc2)cc1 | 31.3 | > 62.5 | 62.5 | > 62.5 | 7.8 | 0.1 | 62.5 | > 62.5 |
| Br.Br.CCCCCCN=c1ccn(CCCCCCCCCCn2ccc(=NCCCCCC)cc2)cc1 | 2 | 3.9 | 31.3 | 31.3 | 0.2 | > 1 | 1 | 2 |
| CS(=O)(=O)O.CS(=O)(=O)O.Clc1ccc(N=c2ccn(CCCCCCCCn3ccc(=Nc4ccc(Cl)cc4)cc3)cc2)cc1 | 3.1 | 31.3 | 125 | 125 | 0.4 | > 1 | 1.6 | 3.1 |
| Br.Br.N=c1ccn(CCCCCCCCCCn2ccc(=N)cc2)cc1 | 62.5 | 250 | > 500 | 500 | 7.8 | > 1 | 31.3 | 62.5 |
| Br.Br.Fc1ccc(N=c2ccn(CCCCCCn3ccc(=Nc4ccc(F)cc4)cc3)cc2)cc1 | 31.3 | > 125 | > 125 | > 62.5 | 15.6 | > 1 | 15.6 | 15.6 |
| Br.Br.Clc1ccc(N=c2ccn(CCCCCCCn3ccc(=Nc4ccc(Cl)cc4)cc3)cc2)cc1 | 3.9 | > 125 | > 125 | > 125 | 1 | > 1 | 125 | 3.9 |
| Br.Br.c1cn(CCCCCCCCn2ccc(=NC3CCCCC3)cc2)ccc1=NC1CCCCC1 | 62.5 | > 125 | > 125 | 250 | 3.9 | > 1 | 31.3 | 62.5 |
| Br.Br.N=c1ccn(CCCCCCCCCn2ccc(=N)cc2)cc1 | 250 | 500 | > 500 | > 500 | 31.3 | > 1 | – | – |
